Source: PubChem BioAssay
In the library only some 2.4% were active in any assay of this set; here they are far more common.
STAT3 inh: STAT3 signaling inhibition | AID 862 | 190,000 compounds, 0.89% hits | inhibition, % at 5.5 µM | U3A cells, IL-6 STAT3-luciferase reporter, luminescence; host cell line lacks STAT1;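 active means inhibition above the mean inhibition across all screened compounds plus 3 SD, cut at about 44% in these data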;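 further: 0% = DMSO only wells and 100% = 100 µM nifuroxazide control wells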
MT stabilize HCS: microtubule stabilization, imaging screen. % tubulin-high responders, % at 10 µM. 200,000 compounds, 0.83% hits. HeLa tubulin immunostaining HCS, 24 h; share of cells brighter than vehicle mean+2SD;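 active means plate Z-score above 3 for both tubulin-high and condensed-nucleus cell shares, with cell loss under 80%, at 10 µM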;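 further: anti alpha tubulin signal scored within the nucleus-defined area of each cell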
STAT1 inh: STAT1 signaling inhibition; NIH 3T3 STAT1-luciferase reporter, IFN-gamma, luminescence; inhibition, % at 5.5 µM; 200,000 compounds, 0.35% hits; AID 920;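 active means inhibition above a set limit, the mean inhibition across all tested compounds plus 3 SD, cut at about 34% in these data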;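 further: 0% = IFN-gamma with DMSO and 100% = IFN-gamma with 300 µM nifuroxazide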
bCat nuc transl: alters nuclear translocation of beta-catenin in HeLa cells | immunofluorescence imaging | nuclear translocation activity, % at 5 µM | 190,000 compounds, 0.3% hits | AID 1665;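 active means nuclear translocation activity above 50% at 5 µM, with a well cell count of 50 or more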;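 further: per-cell ratio of nuclear to cytoplasmic median beta-catenin stain intensity; plate controls were DMSO negative control for no effect and GSK-3 inhibitor IX positive control for full effect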
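Signal – beta-catenin immunofluorescence imaging with DAPI · Test system – human HeLa cell line · Dosing – 5 µM primary single dose, 0.1% DMSO, 0.02–20 µM confirmation series · Measure – % activation, nuclear-to-cytoplasmic median beta-catenin signal ratio per cell · Incubation – 24 h compound exposure at 37°C, 5% CO2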
STAT3 act-1: STAT3 signaling activation; U3A cells, IL-6 STAT3-luciferase reporter, luminescence; 100% = signal with IL-6 EC80 alone; activation (% of control), % at 5.6 µM; 190,000 compounds, 0.91% hits; AID 871;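 active means activation above the screen-wide mean of compound activation plus 3 SD, cut at about 130% in these data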;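 further: 0% = background luminescence of wells with medium and substrate only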
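Test system: human U3A cells carrying STAT3-luciferase construct; control set: IL-6-only wells as 100% reference; timing: compound pre-incubation 1 h before IL-6, then 6 h stimulation at 37 °C; also added: IL-6 stimulus at 33 ng/mL final; evaluation: % activation versus median of IL-6-stimulated wells; detection: reporter luminescence signal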
STAT3 act-2: STAT3 activation, confirmation assay; shares compounds with STAT3 act-1; U3A STAT3-luciferase reporter, IL-6 potentiation, luminescence; U3A cells lack STAT1; 100 means same as IL-6 alone; potentiation (% of control), % at 5.7 µM; 1,200 compounds, 64% hits; AID 1267;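 active means percent activation of the STAT3 luciferase reporter above a set limit taken from the earlier primary screen, cut at about 130% in these data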;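 further: 0% = background signal of medium plus substrate and 100% = median of IL-6 with DMSO wells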
NFkB act STAT3ct: counter-screen for STAT3 activators: NF-kappaB activation. AID 1309. 1,200 compounds, 11% hits. shares compounds with STAT3 act-1. human cells, NF-kappaB reporter activation. activation (% of control), % at 5.7 µM; in the data active means activation above about 120%;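 further: reporter induced by TNF-alpha stimulation; 100% = median of stimulated DMSO wells and 0% = no signal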
STAT1 act: STAT1 activation in STAT3 activator counter-screen. shares compounds with STAT3 act-1. NIH 3T3 STAT1-luciferase reporter, IFN-gamma, luminescence. activation (% of control), % at 5.7 µM. 1,200 compounds, 13% hits. AID 1318;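 active means activation above the solvent-only control well mean plus 3 SD, set per screening run, cut at about 120% in these data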;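 further: 100% = IFN-gamma with DMSO median signal so 100% means no change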
The depositor's hits bear a star.

How did Cc1ccc(C(=O)NCc2nnc(SCC(=O)NC(C)c3ccccc3)n2C)cc1 (stereo unspecified) do in these assays?
STAT3 inh: -9.4; MT stabilize HCS: 3.3; STAT1 inh: -9.4; bCat nuc transl: 2.1; STAT3 act-1: 110.0

Results for Oc1ccc(C=Nc2cccc3ncccc23)c(O)c1 ?
STAT3 inh: -2.3; MT stabilize HCS: 3.2; STAT1 inh: 1.6; bCat nuc transl: -1.2; STAT3 act-1: 106.0

How did O=C(NC(=S)Nc1nc2c(ccc3ccccc32)s1)c1cccs1 do in these assays?
STAT3 inh: -47.0; MT stabilize HCS: 3.8; STAT1 inh: 0.1; bCat nuc transl: -3.8; STAT3 act-1: 139.7*; STAT3 act-2: 142.1*; NFkB act STAT3ct: 99.6; STAT1 act: 80.1

How did Cc1ccc(CSc2nc3ccccc3cc2C=O)cc1 do in these assays?
STAT3 inh: -104.1; MT stabilize HCS: 21.4*; STAT1 inh: -1.4; bCat nuc transl: -1.9; STAT3 act-1: 193.4*; STAT3 act-2: 152.9*; NFkB act STAT3ct: 109.0; STAT1 act: 101.9

How did C/C(=N\Nc1nc2c(s1)CCCC2)c1ccc(Cl)cc1 do in these assays?
STAT3 inh: -66.7; MT stabilize HCS: 3.6; STAT1 inh: -0.1; bCat nuc transl: 1.0; STAT3 act-1: 158.5*; STAT3 act-2: 104.0; NFkB act STAT3ct: 121.8*; STAT1 act: 114.2

Results for Cc1ccc(C2CC(c3ccco3)n3ncnc3N2)cc1 (stereo unspecified) ?
STAT3 inh: 5.9; MT stabilize HCS: 2.1; STAT1 inh: 7.2; STAT3 act-1: 99.1

Results for CC1=NN(c2ccc(Br)cc2)C(=O)/C1=C/c1cccs1 ?
STAT3 inh: -94.2; MT stabilize HCS: 3.1; STAT1 inh: 15.1; bCat nuc transl: -0.5; STAT3 act-1: 181.0*; STAT3 act-2: 155.4*; NFkB act STAT3ct: 99.3; STAT1 act: 90.7

How did Cc1ccc(N2C(=O)[C@@H]3C(C(=O)C(c4ccccc4)c4ccccc4)=NN[C@@H]3C2=O)cc1 do in these assays?
STAT3 inh: 1.8; MT stabilize HCS: 6.3; STAT1 inh: 6.3; bCat nuc transl: -0.4; STAT3 act-1: 103.2

What do the screens show for `Cc1cc(C)nc(SCSc2nc(C)cc(C)n2)n1`?
STAT3 inh: 3.4; MT stabilize HCS: 3.4; STAT1 inh: 3.8; bCat nuc transl: -1.3; STAT3 act-1: 100.8

How did CC(C)(C)c1ccc(OCC(=O)Nc2ccc(-c3nc4cccnc4o3)cc2)cc1 do in these assays?
STAT3 inh: 6.3; MT stabilize HCS: 2.5; STAT1 inh: -2.8; bCat nuc transl: -1.0; STAT3 act-1: 93.5

What do the screens show for `COc1ccc(-c2ncncc2-c2csc(C)n2)c(O)c1OC`?
STAT3 inh: -3.1; MT stabilize HCS: 1.5; STAT1 inh: -0.6; bCat nuc transl: -0.9; STAT3 act-1: 106.6

Results for CCc1c(C)sc(NC(=O)c2ccco2)c1C(=O)N1CCOCC1 ?
STAT3 inh: -42.4; MT stabilize HCS: 2.0; STAT1 inh: -4.3; STAT3 act-1: 137.6*; STAT3 act-2: 98.5; NFkB act STAT3ct: 108.7; STAT1 act: 102.8

Results for O=C(CS(=O)c1ccc(C(F)(F)F)cc1[N+](=O)[O-])Oc1ccccc1 (stereo unspecified) ?
STAT3 inh: -50.9; MT stabilize HCS: 3.1; STAT1 inh: 25.5; STAT3 act-1: 146.6*; STAT3 act-2: 129.1; NFkB act STAT3ct: 101.4; STAT1 act: 72.3

Results for Cc1nc2c(n1C1CCCCC1)C(=O)c1ccccc1C2=O ?
STAT3 inh: -69.7; MT stabilize HCS: 1.3; STAT1 inh: -1.7; bCat nuc transl: -2.1; STAT3 act-1: 169.8*; STAT3 act-2: 136.5*; NFkB act STAT3ct: 98.4; STAT1 act: 99.3

Results for Cc1nc2sc3c(c2c(=O)[nH]1)CCC3 ?
STAT3 inh: 8.8; MT stabilize HCS: 5.5; STAT1 inh: -7.0; bCat nuc transl: -6.0; STAT3 act-1: 97.8

How did CCOc1ccc(NC(=O)C(Cc2ccccc2)N2C(=O)c3cccc4cccc(c34)C2=O)cc1 (stereo unspecified) do in these assays?
STAT3 inh: -35.8; MT stabilize HCS: 4.2; STAT1 inh: 0.4; bCat nuc transl: 0.9; STAT3 act-1: 138.0*; STAT3 act-2: 118.5; NFkB act STAT3ct: 96.3; STAT1 act: 97.4

Results for O=C(NCCCN1CCOCC1)c1ccc(CSc2ccc(Cl)cc2)cc1 ?
STAT3 inh: -4.9; MT stabilize HCS: 4.2; STAT1 inh: 5.9; bCat nuc transl: 0.6; STAT3 act-1: 111.2

Results for COc1ccccc1NC(=O)COC(=O)Cc1c[nH]c2ccccc12 ?
STAT3 inh: -51.4; MT stabilize HCS: 0.0; STAT1 inh: 19.6; bCat nuc transl: -1.2; STAT3 act-1: 140.7*; STAT3 act-2: 141.9*; NFkB act STAT3ct: 109.1; STAT1 act: 95.8

How did COc1cc2c(cc1NC(=O)C(C)Sc1cccc[n+]1[O-])oc1ccccc12 (stereo unspecified) do in these assays?
STAT3 inh: -42.7; MT stabilize HCS: 2.7; STAT1 inh: -18.0; bCat nuc transl: -0.7; STAT3 act-1: 136.3*; STAT3 act-2: 138.8*; NFkB act STAT3ct: 112.3; STAT1 act: 114.9

Results for CC1=C(O)C(=O)OC1c1c(Cl)cccc1Cl (stereo unspecified) ?
bCat nuc transl: -0.9

Results for COc1ccc(-c2csc(NC(=O)C3=NN(c4ccccc4)C(=O)CC3)n2)cc1 ?
STAT3 inh: 33.7; MT stabilize HCS: 2.8; STAT1 inh: 2.2; bCat nuc transl: -1.6; STAT3 act-1: 72.8

Results for CCOc1ccc(Nc2nc(C)cc(C)c2C#N)cc1 ?
STAT3 inh: -44.7; MT stabilize HCS: 4.4; STAT1 inh: 2.1; bCat nuc transl: -1.1; STAT3 act-1: 140.4*; STAT3 act-2: 125.7; NFkB act STAT3ct: 102.2; STAT1 act: 104.2

Results for Cn1c(Cc2c[nH]c3ccccc23)n[nH]c1=S ?
STAT3 inh: -54.5; MT stabilize HCS: 2.0; STAT1 inh: 2.5; STAT3 act-1: 155.0*; STAT3 act-2: 132.6; NFkB act STAT3ct: 104.3; STAT1 act: 94.8

Results for N#Cc1cccc(Oc2ccc(-c3cnc4ccccc4n3)cc2)c1C#N ?
STAT3 inh: 4.0; MT stabilize HCS: 2.3; STAT1 inh: -0.9; bCat nuc transl: -2.7; STAT3 act-1: 98.6

How did Oc1ccccc1/C=N/Nc1cccc2cccnc12 do in these assays?
STAT3 inh: -66.9; MT stabilize HCS: 2.5; STAT1 inh: 11.3; bCat nuc transl: -0.5; STAT3 act-1: 161.9*; STAT3 act-2: 164.4*; NFkB act STAT3ct: 98.4; STAT1 act: 92.6

How did Cc1cccc(NS(=O)(=O)c2cc(C(=O)OCC(=O)Nc3cc(C)on3)ccc2C)c1 do in these assays?
STAT3 inh: -47.4; MT stabilize HCS: 6.3; STAT1 inh: -1.9; bCat nuc transl: 1.0; STAT3 act-1: 146.9*; STAT3 act-2: 131.8; NFkB act STAT3ct: 90.8; STAT1 act: 99.2
